Test results published in ChEMBL document CHEMBL1255436, “Peptide fragments of a beta-defensin derivative with potent bactericidal activity” (Antimicrob Agents Chemother, 2010).
In brackets after ≈: the same amount, converted by molar mass. Activity calls are given as the source filed them. The rule behind the calls is not given here.

Key:
Acinetobacter baumannii = test: Antimicrobial activity against Acinetobacter baumannii ATCC 19606 after 3 hrs by bactericidal assay; format: functional; details: ATCC 19606 = CIP 70.34 = JCM 6841, 3 h
In short: (§1)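 Mid-log cultures grown in Iso-Sensitest broth, diluted to 1 × 10⁶–5 × 10⁶ CFU/ml in 10 mM potassium phosphate with 1% (vol/vol) Iso-Sensitest broth, pH 7.4. Peptides (monomer made by 10 mM DTT reduction overnight at room temperature, or dimer; oxidation state checked by MS) are incubated with 100 μl cells at 37°C for 3 h. Tenfold dilutions are plated and CFU counted next day. MBC is >99.99% killing, in duplicate on three occasions, taken as the mean. Mann-Whitney U test.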

Pseudomonas aeruginosa [1] = test: Antimicrobial activity against Pseudomonas aeruginosa PAO1 after 3 hrs by bactericidal assay; format: functional; details: PAO1, 3 h; in short: as §1
Staphylococcus aureus [2] = test: Antibacterial activity against methicillin-resistant Staphylococcus aureus J2918 after 3 hrs by bactericidal assay; format: functional; details: J2918, 3 h; in short: as §1
Escherichia coli = test: Antimicrobial activity against Escherichia coli ATCC 25922 after 3 hrs by bactericidal assay; format: functional; details: ATCC 25922, 3 h; in short: as §1
Enterococcus faecalis = test: Antimicrobial activity against Enterococcus faecalis ATCC 700802 after 3 hrs by bactericidal assay; format: functional; details: ATCC 700802, 3 h; in short: as §1
Staphylococcus aureus [3] = test: Antimicrobial activity against Staphylococcus aureus ATCC 25923 after 3 hrs by bactericidal assay; format: functional; details: ATCC 25923, 3 h; in short: as §1
Burkholderia cenocepacia = test: Antimicrobial activity against Burkholderia cenocepacia J2315 after 3 hrs by bactericidal assay; format: functional; details: J2315, 3 h
Pseudomonas aeruginosa [4] = test: Antimicrobial activity against Pseudomonas aeruginosa PAO1 after 3 hrs by bactericidal assay in presence of 200 mM NaCl; format: functional, organism-based
In short: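 Mid-log P. aeruginosa was grown in Iso-Sensitest broth and diluted in 10 mM potassium phosphate with 1% broth, pH 7.4, with sodium chloride added. Peptide dilutions were incubated with 1 × 10⁵ to 5 × 10⁵ CFU per 100 μl at 37°C for 3 h, then CFU were plated. MBC is >99.99% kill, the mean of duplicates from three independent runs.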

Pseudomonas aeruginosa [5] = test: Antimicrobial activity against Pseudomonas aeruginosa PAO1 after 3 hrs by bactericidal assay in presence of 10 mM NaCl; format: functional; details: PAO1, 3 h
In short: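 P. aeruginosa PAO1 at mid-log in Iso-Sensitest broth, diluted to 1 × 10⁶–5 × 10⁶ CFU/ml in 10 mM potassium phosphate/1% Iso-Sensitest broth, pH 7.4, with 10 mM NaCl added. Dimeric peptides are incubated with 100 μl cells at 37°C for 3 h, then plated as tenfold dilutions with CFU counted next day. MBC is >99.99% killing, from duplicates on three occasions. Mann-Whitney U test.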

Pseudomonas aeruginosa [6] = test: Antimicrobial activity against Pseudomonas aeruginosa PAO1 assessed as bacterial killing at 16.5 uM after 3 hrs by bactericidal assay; format: functional, organism-based
Staphylococcus aureus [7] = test: Stability of the compound in Staphylococcus aureus ATCC 25923 after 4 hrs by LC-MS analysis; format: ADME, organism-based
In short: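 Peptide is incubated with S. aureus ATCC 25923 for 4 h. Peptide integrity is then assessed by LC-MS as peak area relative to the sample before incubation.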

Pseudomonas aeruginosa [8] = test: Antimicrobial activity against Pseudomonas aeruginosa PAO1 at 20 uM; format: functional, organism-based
Staphylococcus aureus [9] = test: Antimicrobial activity against Staphylococcus aureus ATCC 25923 at 20 uM; format: functional, organism-based

Compound | MBC (Acinetobacter baumannii) [µg/mL] | MBC (Pseudomonas aeruginosa [1]) [µg/mL] | MBC (Staphylococcus aureus [2]) [µg/mL] | MBC (Escherichia coli) [µg/mL] | MBC (Enterococcus faecalis) [µg/mL] | MBC (Staphylococcus aureus [3]) [µg/mL] | MBC (Burkholderia cenocepacia) [µg/mL] | Activity (Pseudomonas aeruginosa [4]) | MBC (Pseudomonas aeruginosa [5]) [µM] | Activity (Pseudomonas aeruginosa [6]) | Stability (Staphylococcus aureus [7]) | Activity (Pseudomonas aeruginosa [8]) | Activity (Staphylococcus aureus [9])
CC[C@H](C)[C@H](NC(=O)[C@H](CCCNC(=N)N)NC(=O)[C@H](C)NC(=O)[C@H](Cc1ccccc1)NC(=O)[C@H](Cc1ccccc1)NC(=O)[C@H](CCCCN)NC(=O)[C@H](CCCNC(=N)N)NC(=O)[C@H](CC(C)C)NC(=O)[C@@H](NC(=O)[C@H](CCCCN)NC(=O)[C@@H]1CCCN1C(=O)[C@H](CC(C)C)NC(=O)[C@@H](N)Cc1ccccc1)[C@H](C)O)C(=O)N[C@@H](CCCNC(=N)N)C(=O)NCC(=O)NCC(=O)N[C@@H](CCCNC(=N)N)C(=O)N[C@@H](C)C(=O)N[C@@H](C)C(=O)N[C@H](C(=O)N[C@@H](CC(C)C)C(=O)N[C@@H](CC(N)=O)C(=O)N[C@@H](C)C(=O)O)C(C)C | > 22 | > 48 | > 40 | > 20 | > 20 | > 205 | > 20 |  |  |  |  |  | 
CC[C@H](C)[C@@H]1NC(=O)[C@H](CCC(N)=O)NC(=O)[C@H](CCC(=O)O)NC(=O)[C@H](CCC(=O)O)NC(=O)[C@H](CCCCN)NC(=O)CNC(=O)[C@H](CC(C)C)NC(=O)[C@@H]2CSSC[C@@H](C(=O)N[C@@H](CCCNC(=N)N)C(=O)N[C@@H](CCCCN)C(=O)N[C@@H](CCCCN)C(=O)N[C@@H](CCCCN)C(=O)O)NC(=O)[C@@H]3CSSC[C@H](NC(=O)[C@H](Cc4ccccc4)NC(=O)[C@H](Cc4ccccc4)NC(=O)[C@H](CCCCN)NC(=O)[C@H](CCCNC(=N)N)NC(=O)[C@H](CC(C)C)NC(=O)[C@@H](NC(=O)[C@H](CCCCN)NC(=O)[C@@H]4CCCN4C(=O)[C@H](CC(C)C)NC(=O)[C@@H](N)Cc4ccccc4)[C@H](C)O)C(=O)N[C@@H](CCCNC(=N)N)C(=O)N[C@@H]([C@@H](C)CC)C(=O)N[C@@H](CCCNC(=N)N)C(=O)NCC(=O)NCC(=O)N[C@@H](CCCNC(=N)N)C(=O)N[C@@H](CSSC[C@H](NC(=O)[C@H](CCCNC(=N)N)NC(=O)CNC1=O)C(=O)N[C@@H](CO)C(=O)N[C@@H](CC(N)=O)C(=O)N[C@@H](CO)C(=O)NCC(=O)N[C@@H](CCCNC(=N)N)C(=O)N[C@@H](CCCCN)C(=O)N3)C(=O)N[C@@H](C)C(=O)N[C@@H](C(C)C)C(=O)N[C@@H](CC(C)C)C(=O)N[C@@H](CC(N)=O)C(=O)N2 | 0.3 (≈ 0.0579 µM) | 0.3 (≈ 0.0579 µM) | > 48 | > 205 | 1.2 (≈ 0.231 µM) | 1 (≈ 0.193 µM) | 0.6 (≈ 0.116 µM) |  |  |  |  |  | 
CC(C)C[C@H](NC(=O)[C@@H](NC(=O)[C@H](CCCCN)NC(=O)[C@@H]1CCCN1C(=O)[C@H](CC(C)C)NC(=O)[C@@H](N)Cc1ccccc1)[C@H](C)O)C(=O)N[C@@H](CCCNC(=N)N)C(=O)N[C@@H](CCCCN)C(=O)N[C@@H](Cc1ccccc1)C(=O)N[C@@H](Cc1ccccc1)C(=O)O | 0.75 (≈ 0.578 µM) | 1.3 (≈ 1 µM) | 2.4 (≈ 1.85 µM) | 3 (≈ 2.31 µM) | 1.2 (≈ 0.925 µM) | 1.2 (≈ 0.925 µM) | > 48 | Active |  |  |  |  | 
CC[C@H](C)[C@H](NC(=O)[C@H](CCC(N)=O)NC(=O)[C@H](CCC(=O)O)NC(=O)[C@H](CCC(=O)O)NC(=O)[C@H](CCCCN)NC(=O)CNC(=O)[C@H](CC(C)C)NC(=O)[C@H](C)NC(=O)[C@H](CC(N)=O)NC(=O)[C@H](CC(C)C)NC(=O)[C@@H](NC(=O)[C@H](C)NC(=O)[C@H](C)NC(=O)[C@H](CCCNC(=N)N)NC(=O)CNC(=O)CNC(=O)[C@H](CCCNC(=N)N)NC(=O)[C@H](NC(=O)[C@H](CCCNC(=N)N)NC(=O)[C@H](C)NC(=O)[C@H](Cc1ccccc1)NC(=O)[C@H](Cc1ccccc1)NC(=O)[C@H](CCCCN)NC(=O)[C@H](CCCNC(=N)N)NC(=O)[C@@H](N)CC(C)C)[C@@H](C)CC)C(C)C)C(=O)NCC(=O)N[C@@H](CCCNC(=N)N)C(=O)N[C@@H](C)C(=O)N[C@@H](CO)C(=O)N[C@@H](CC(N)=O)C(=O)N[C@@H](CO)C(=O)NCC(=O)N[C@@H](CCCNC(=N)N)C(=O)N[C@@H](CCCCN)C(=O)N[C@@H](CS)C(=O)N[C@@H](C)C(=O)N[C@@H](CCCNC(=N)N)C(=O)N[C@@H](CCCCN)C(=O)N[C@@H](CCCCN)C(=O)N[C@@H](CCCCN)C(=O)O |  | 0.7 (≈ 0.158 µM) | 2.5 (≈ 0.563 µM) | 2.5 (≈ 0.563 µM) | 1.25 (≈ 0.281 µM) | 1.4 (≈ 0.315 µM) |  | Active |  |  |  |  | 
H-AAVLNA-OH |  | > 83.5 |  |  |  | > 83.5 |  |  |  |  |  |  | 
H-AAVLNALGKEEQIGRASNSGRKCARKKK-OH | > 10 | > 16.5 | > 10 | > 10 | > 5 | > 16.5 |  |  |  |  |  |  | 
H-FFARIRGGRAAVLNALGKEEQIGRASNSGRKCARKKK-OH | 2.9 | 1.1 | 2.2 | 10 | 1.9 | 1.5 |  |  | 10 |  |  |  | 
H-GGRAAVLNALGKEEQIGRASNSGRKCARKKK-OH | > 10 | > 15.2 | > 10 | > 10 | > 5 | > 15.2 |  |  |  | inactive | Stable |  | 
H-IRGGRAAVLNALGKEEQIGRAS-OH | 2.4 | 1.2 | > 22 | 38.6 | 4.8 | > 48 | > 205 |  |  |  |  |  | 
H-LGKEEQIGRASNSGRKCARKKK-OH | > 48 | > 33 | > 205 |  | 0.6 | 1.2 | > 22 |  |  |  |  |  | 
H-LRKFFARIRGGR-OH | 19 |  | 7.1 |  | > 22 | 12.1 | 16.5 | Active |  |  |  |  | 
H-RGGRAAVLNA-OH | > 205 | 1.2 | 1.2 | 9.6 | > 48 | > 22 | 38.6 |  |  |  |  |  | 
H-RIRGGRAAVLNA-OH |  |  |  |  |  |  |  |  |  |  |  | inactive | inactive
H-RIRGGRAAVLNALGKEEQIGRASNSGRKCARKKK-OH | 2.5 | 1.7 | > 10 | > 10 | > 5 | 5.9 |  |  |  |  |  |  | 
